ChEMBL document CHEMBL4715860 (J Med Chem, 2020)

Assays:
[1] = Inhibition of mTOR2 in human A2058 cells assessed as reduction in PKB/Akt phosphorylation at Ser473 incubated for 1 hr by Western blot analysis; assay type: cell-based; details: A2058, 1 h
In short: (§1)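 A2058 cells grown 24 h at 37 °C, then exposed to inhibitor or DMSO for 1 h. Cells were PFA-fixed and stained for pPKB Ser473 or pS6 Ser235/236 by in-cell western with IR-dye secondary antibodies. Signal normalized to tubulin and to DMSO. IC50 from a 7-point (triplicate) or 11-point (duplicate) 1:2 series.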

[2] = biological target: PI3-kinase p110-alpha/p85-alpha (Homo sapiens, UniProt P42336); experiment: Inhibition of alexa fluor 647-labeled kinase tracer 314 binding to recombinant human N-terminal His-tagged p110alpha/p85alpha expressed in baculovirus expression system measured after 60 mins by LanthaScreen TR-FRET assay relative to control
Sequence of PI3-kinase p110-alpha/p85-alpha (P27986 whole entry, the tested form may be a part, canonical isoform): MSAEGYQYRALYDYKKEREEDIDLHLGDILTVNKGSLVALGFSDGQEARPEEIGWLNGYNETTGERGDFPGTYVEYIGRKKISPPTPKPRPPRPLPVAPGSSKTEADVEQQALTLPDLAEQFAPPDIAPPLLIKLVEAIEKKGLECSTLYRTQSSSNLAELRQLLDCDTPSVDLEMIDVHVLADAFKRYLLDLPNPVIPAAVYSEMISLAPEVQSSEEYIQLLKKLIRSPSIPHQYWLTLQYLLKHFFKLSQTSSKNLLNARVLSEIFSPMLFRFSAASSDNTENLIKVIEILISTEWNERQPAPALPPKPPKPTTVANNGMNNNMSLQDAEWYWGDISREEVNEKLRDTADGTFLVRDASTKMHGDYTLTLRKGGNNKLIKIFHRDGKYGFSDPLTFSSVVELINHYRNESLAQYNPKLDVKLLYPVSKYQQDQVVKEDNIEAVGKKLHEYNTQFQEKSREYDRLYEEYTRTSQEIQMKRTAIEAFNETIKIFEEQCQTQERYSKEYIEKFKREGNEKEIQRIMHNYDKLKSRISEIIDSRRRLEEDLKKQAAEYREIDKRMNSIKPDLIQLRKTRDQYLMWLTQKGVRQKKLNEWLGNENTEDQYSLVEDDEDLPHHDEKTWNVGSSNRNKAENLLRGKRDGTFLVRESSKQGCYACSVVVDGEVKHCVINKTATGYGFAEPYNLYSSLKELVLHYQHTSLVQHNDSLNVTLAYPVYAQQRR
Sequence of PI3-kinase p110-alpha/p85-alpha (P42336 whole entry, the tested form may be a part, canonical isoform): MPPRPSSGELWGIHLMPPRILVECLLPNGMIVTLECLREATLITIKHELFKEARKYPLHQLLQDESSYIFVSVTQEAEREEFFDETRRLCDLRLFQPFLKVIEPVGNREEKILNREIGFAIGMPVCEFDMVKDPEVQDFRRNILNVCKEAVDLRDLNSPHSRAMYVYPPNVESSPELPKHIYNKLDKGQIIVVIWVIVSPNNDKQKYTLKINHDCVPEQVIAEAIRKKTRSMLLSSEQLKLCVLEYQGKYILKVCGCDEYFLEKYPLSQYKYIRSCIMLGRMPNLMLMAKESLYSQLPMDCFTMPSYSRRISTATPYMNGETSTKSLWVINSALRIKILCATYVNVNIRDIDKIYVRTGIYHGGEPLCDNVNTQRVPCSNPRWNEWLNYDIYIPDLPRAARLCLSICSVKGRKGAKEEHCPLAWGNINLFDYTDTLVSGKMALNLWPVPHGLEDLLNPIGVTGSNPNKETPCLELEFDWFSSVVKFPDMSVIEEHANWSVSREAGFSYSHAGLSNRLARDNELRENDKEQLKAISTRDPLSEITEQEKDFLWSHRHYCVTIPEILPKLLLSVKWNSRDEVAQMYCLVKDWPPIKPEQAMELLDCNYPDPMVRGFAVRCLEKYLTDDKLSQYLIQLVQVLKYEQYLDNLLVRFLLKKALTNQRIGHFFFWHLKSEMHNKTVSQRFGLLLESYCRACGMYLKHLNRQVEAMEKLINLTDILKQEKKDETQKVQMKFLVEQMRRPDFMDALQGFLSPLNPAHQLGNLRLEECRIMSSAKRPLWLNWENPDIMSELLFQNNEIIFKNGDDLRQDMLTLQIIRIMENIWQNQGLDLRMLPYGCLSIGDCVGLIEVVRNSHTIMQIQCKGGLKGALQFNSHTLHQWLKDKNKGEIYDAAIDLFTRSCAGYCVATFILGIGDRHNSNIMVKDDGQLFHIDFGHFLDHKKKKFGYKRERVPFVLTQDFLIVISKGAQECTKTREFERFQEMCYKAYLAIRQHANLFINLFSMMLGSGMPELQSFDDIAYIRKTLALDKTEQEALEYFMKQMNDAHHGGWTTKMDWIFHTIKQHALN

[3] = biological target: Phosphatidylinositol 4,5-bisphosphate 3-kinase catalytic subunit beta isoform (Homo sapiens, UniProt P42338); experiment: Binding affinity to wild-type human partial length PIK3CB (P118 to S1070 residues) expressed in HEK293 cells measured after 1 hr by Kinomescan method; assay type: cell-based
Sequence of Phosphatidylinositol 4,5-bisphosphate 3-kinase catalytic subunit beta isoform (P42338 whole entry, the tested form may be a part, canonical isoform): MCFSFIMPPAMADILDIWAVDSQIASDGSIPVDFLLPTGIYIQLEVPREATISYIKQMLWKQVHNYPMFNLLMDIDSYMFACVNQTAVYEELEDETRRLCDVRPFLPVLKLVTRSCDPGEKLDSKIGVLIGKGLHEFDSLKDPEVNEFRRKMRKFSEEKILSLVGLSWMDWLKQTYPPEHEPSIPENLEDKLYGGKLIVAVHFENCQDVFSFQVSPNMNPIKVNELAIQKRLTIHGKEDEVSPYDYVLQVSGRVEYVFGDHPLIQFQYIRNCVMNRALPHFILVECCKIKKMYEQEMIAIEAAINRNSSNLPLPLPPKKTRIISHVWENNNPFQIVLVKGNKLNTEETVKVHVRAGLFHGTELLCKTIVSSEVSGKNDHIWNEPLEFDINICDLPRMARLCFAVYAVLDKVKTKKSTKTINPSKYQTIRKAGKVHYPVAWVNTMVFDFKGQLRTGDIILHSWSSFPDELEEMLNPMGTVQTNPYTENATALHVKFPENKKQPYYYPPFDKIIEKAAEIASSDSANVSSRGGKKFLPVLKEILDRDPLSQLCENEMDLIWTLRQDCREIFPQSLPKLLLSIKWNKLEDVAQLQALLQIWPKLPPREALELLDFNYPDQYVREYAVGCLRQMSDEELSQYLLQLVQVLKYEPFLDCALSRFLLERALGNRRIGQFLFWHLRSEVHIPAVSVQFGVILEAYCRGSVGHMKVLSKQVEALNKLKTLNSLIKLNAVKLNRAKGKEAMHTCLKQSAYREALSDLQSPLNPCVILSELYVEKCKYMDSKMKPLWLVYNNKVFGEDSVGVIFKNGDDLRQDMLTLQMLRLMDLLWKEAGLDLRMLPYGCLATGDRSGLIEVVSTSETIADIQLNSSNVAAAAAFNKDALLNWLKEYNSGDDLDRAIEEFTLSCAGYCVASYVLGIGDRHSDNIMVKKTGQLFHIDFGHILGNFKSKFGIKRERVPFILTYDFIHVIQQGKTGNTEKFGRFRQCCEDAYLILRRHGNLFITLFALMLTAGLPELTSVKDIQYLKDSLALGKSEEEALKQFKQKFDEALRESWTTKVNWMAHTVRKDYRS
In short: (§2)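 Compound given as an 11-point threefold series from 30 μM, in technical duplicate. Kd from a Hill fit with slope fixed at −1.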

[4] = Inhibition of mTORC1 in human A2058 cells assessed as reduction in RPS6 phosphorylation at S235/236 residue incubated for 1 hrs by Western blot analysis; assay type: cell-based; details: A2058, 1 h; in short: as §1
[5] = biological target: Phosphatidylinositol 4-kinase beta (Homo sapiens, UniProt Q9UBF8); experiment: Binding affinity to wild-type human full length PIK4CB (M1 to M828 residues) expressed in HEK293 cells measured after 1 hr by Kinomescan method; assay type: cell-based; in short: as §2
[6] = biological target: Phosphatidylinositol 3-kinase catalytic subunit type 3 (Homo sapiens, UniProt Q8NEB9); experiment: Binding affinity to wild-type human partial length VPS34 (S282 to H879 residues) expressed in HEK293 cells measured after 1 hr by Kinomescan method; assay type: cell-based; in short: as §2
Sequence of Phosphatidylinositol 3-kinase catalytic subunit type 3 (Q8NEB9 whole entry, the tested form may be a part): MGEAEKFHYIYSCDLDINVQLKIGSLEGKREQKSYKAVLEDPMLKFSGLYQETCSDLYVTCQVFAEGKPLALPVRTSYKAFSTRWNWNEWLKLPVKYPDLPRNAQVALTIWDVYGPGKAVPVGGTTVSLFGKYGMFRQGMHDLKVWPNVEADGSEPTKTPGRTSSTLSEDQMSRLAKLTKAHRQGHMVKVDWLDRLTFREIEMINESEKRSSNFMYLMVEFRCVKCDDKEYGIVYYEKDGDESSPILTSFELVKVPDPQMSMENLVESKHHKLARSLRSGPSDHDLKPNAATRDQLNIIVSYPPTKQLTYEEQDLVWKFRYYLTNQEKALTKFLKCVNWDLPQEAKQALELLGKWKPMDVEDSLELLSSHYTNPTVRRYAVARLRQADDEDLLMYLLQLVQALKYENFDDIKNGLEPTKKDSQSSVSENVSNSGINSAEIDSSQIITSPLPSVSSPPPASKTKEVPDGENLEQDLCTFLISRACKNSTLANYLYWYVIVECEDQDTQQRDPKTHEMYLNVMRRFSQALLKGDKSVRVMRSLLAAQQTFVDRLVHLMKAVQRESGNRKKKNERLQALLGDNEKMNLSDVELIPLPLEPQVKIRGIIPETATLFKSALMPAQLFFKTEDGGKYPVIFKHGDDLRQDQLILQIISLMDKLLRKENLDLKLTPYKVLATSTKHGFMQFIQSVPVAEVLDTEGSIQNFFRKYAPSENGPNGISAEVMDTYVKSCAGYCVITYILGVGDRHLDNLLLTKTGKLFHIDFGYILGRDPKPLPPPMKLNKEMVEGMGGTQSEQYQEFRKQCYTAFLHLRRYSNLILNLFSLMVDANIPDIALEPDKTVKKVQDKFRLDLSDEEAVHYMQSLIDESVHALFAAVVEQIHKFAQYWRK

[7] = biological target: Serine/threonine-protein kinase mTOR (Homo sapiens, UniProt P42345); experiment: Binding affinity to wild-type human partial length MTOR (L1382 to W2549 residues) expressed in HEK293 cells measured after 1 hr by Kinomescan method; assay type: cell-based; in short: as §2
CYP1A1 = biological target: T1, CYP1A1 (Homo sapiens, UniProt P04798); experiment: Drug metabolism assessed as human recombinant CYP1A1 expressed in baculovirus infected insect cells-mediated metabolism by measuring parent compound remaining at 1 uM incubated for 60 mins in presence of NADPH regenerating system by UHPLC based LC-MS analysis; assay type: ADME; details: read-out: Stabilty
T1 sequence (P04798 whole entry): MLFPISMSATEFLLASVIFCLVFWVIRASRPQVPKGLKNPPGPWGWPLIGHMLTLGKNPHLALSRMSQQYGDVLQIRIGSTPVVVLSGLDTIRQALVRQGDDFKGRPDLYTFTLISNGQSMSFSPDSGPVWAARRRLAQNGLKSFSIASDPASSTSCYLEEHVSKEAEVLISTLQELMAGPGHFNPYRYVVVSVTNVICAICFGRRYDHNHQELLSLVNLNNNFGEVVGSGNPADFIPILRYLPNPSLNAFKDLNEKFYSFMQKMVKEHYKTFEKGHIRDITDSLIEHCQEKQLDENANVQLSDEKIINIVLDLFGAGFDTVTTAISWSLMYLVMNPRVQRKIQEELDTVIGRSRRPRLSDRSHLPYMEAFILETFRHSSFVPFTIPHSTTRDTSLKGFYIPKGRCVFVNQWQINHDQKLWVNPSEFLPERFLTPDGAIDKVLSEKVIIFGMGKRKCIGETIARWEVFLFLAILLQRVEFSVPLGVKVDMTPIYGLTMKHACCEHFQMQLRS

[8] = Substrate activity at human P-glycoprotein stably expressed in MDCK cells at 1 uM measured after 5 to 20 mins by UPLC-MS/MS analysis; assay type: ADME, cell-based; details: time 5-20 min
In short: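 CRISPR canine-MDR1-knockout MDCKII cells stably expressing human MDR1, with the knockout parent line as control. Cells grown 5 days on TransWell filters and preincubated in HBSS 30 min at 37 °C. Compound at 1 μM added apical or basolateral. Receiver sampled at 5, 10 and 20 min; UPLC-MS/MS.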

CYP1A2 = biological target: T2, CYP1A2 (Homo sapiens, UniProt P05177); experiment: Drug metabolism assessed as human recombinant CYP1A2 expressed in baculovirus infected insect cells-mediated metabolism by measuring parent compound remaining at 1 uM incubated for 60 mins in presence of NADPH regenerating system by UHPLC based LC-MS analysis; assay type: ADME; details: read-out: Stabilty
T2 sequence (P05177 whole entry): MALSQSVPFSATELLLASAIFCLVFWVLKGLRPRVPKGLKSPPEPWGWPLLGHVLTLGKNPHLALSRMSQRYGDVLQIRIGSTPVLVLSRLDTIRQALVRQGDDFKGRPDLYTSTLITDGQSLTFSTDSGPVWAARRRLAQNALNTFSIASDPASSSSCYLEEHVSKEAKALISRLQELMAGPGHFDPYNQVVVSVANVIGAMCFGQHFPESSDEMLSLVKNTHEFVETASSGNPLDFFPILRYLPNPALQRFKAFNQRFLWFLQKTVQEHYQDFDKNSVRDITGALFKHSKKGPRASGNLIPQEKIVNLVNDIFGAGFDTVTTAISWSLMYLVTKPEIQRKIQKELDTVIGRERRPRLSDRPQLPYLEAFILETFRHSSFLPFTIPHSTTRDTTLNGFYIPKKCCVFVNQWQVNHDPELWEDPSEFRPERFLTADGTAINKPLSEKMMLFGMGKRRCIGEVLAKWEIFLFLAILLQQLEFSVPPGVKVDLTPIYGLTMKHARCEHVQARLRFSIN

[9] = biological target: Phosphatidylinositol 4,5-bisphosphate 3-kinase catalytic subunit alpha isoform (Homo sapiens, UniProt P42336); experiment: Binding affinity to wild-type human partial length PIK3CA (R108 to N1068 residues) expressed in HEK293 cells measured after 1 hr by Kinomescan method; assay type: cell-based; in short: as §2
Sequence of Phosphatidylinositol 4,5-bisphosphate 3-kinase catalytic subunit alpha isoform (P42336 whole entry, the tested form may be a part, canonical isoform): as the sequence (P42336 whole entry, the tested form may be a part, canonical isoform) above

[10] = biological target: Phosphatidylinositol 4,5-bisphosphate 3-kinase catalytic subunit gamma isoform (Homo sapiens, UniProt P48736); experiment: Binding affinity to wild-type human partial length PIK3CG (S144 to A1102 residues) expressed in HEK293 cells measured after 1 hr by Kinomescan method; assay type: cell-based; in short: as §2
Sequence of Phosphatidylinositol 4,5-bisphosphate 3-kinase catalytic subunit gamma isoform (P48736 whole entry, the tested form may be a part, canonical isoform): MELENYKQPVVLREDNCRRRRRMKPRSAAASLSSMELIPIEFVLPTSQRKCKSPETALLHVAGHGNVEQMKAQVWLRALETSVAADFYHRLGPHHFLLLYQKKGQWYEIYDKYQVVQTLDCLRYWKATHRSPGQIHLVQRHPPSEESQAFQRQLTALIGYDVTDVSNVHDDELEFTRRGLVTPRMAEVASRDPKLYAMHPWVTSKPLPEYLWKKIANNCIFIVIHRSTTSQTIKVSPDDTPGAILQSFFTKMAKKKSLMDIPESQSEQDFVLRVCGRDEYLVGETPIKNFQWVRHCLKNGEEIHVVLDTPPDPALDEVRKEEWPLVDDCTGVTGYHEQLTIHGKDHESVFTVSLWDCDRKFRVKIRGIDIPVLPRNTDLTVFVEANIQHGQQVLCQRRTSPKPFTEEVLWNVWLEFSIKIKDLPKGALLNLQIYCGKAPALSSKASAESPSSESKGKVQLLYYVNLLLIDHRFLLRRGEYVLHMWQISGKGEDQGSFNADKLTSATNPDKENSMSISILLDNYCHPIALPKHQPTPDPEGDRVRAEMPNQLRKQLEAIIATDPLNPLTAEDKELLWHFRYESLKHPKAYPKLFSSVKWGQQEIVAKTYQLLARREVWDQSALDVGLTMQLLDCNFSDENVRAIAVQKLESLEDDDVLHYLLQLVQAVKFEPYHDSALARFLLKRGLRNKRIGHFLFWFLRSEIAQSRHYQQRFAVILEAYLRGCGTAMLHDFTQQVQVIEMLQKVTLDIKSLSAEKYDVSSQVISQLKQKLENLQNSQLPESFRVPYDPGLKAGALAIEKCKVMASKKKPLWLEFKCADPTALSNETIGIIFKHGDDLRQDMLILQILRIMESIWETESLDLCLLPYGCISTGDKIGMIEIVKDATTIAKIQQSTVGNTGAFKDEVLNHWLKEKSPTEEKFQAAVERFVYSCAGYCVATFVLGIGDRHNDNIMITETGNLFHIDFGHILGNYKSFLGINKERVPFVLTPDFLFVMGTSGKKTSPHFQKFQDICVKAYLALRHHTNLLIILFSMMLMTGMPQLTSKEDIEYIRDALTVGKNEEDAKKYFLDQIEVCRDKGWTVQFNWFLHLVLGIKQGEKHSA

IC50 [1] [µM]	Ki [2] [µM]	Kd [3] [µM]	IC50 [4] [µM]	Kd [5] [µM]	Kd [6] [µM]	Kd [7] [µM]	remaining at 1 h, 1 µM (CYP1A1) [%]	Activity [8]	remaining at 1 h, 1 µM (CYP1A2) [%]	Kd [9] [µM]	Kd [10] [µM]	Structure (SMILES)
0.096	0.287	1.45	0.071	> 30	0.065	0.00067	45.1	Not Active	98.5	0.11	1.35	C[C@@H]1COCCN1c1nc(-c2cnc(N)cc2C(F)F)nc(N2[C@H](C)COC[C@@H]2C)n1
0.191	0.469	1.35	0.061	> 30	0.028	0.00088	1.9	Not Active	101	0.081	0.595	C[C@@H]1COCCN1c1nc(-c2cnc(N)cc2C(F)F)nc(N2CCOCC2(C)C)n1
